KCNK3 block: human KCNK3 channel inhibition, primary screen | O14649 | CHO-KCNK3 thallium flux, FluxOR fluorescence; stronger effect = lower value | B-score at 10 µM | 0.84% of 340,000 active;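 active means B-score under library mean minus 4 SD, starting fluorescence ratio at most library mean plus 5 SD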;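 further: more negative B-score means stronger inhibition of thallium flux through KCNK3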
Target sequence (O14649 whole entry, looked up): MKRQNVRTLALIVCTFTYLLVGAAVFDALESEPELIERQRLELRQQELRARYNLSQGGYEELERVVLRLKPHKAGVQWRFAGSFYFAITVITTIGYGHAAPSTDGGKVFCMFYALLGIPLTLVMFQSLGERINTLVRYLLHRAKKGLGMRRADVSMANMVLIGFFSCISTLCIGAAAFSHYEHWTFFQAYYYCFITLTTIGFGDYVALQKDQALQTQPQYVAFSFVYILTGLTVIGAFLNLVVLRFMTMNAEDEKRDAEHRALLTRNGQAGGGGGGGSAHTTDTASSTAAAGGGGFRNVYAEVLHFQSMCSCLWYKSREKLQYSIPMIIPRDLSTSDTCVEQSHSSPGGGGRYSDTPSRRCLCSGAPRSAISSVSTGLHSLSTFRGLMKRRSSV
Kir21 inh: blocks the mouse Kir2.1 inward-rectifier potassium channel | HEK293-Kir2.1, FluxOR thallium flux fluorescence; stronger effect = lower value | B-score at 10 µM | 0.85% of 310,000 active | AID 1672;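 active means fluorescence ratio B-score at or below minus 3 SD of library scores, with starting-brightness B-score within 2 SD, cut at about -4.2 in these data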;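 further: channel flux triggered by added potassium and thallium sulfate stimulus; B-score of peak minus minimum fluorescence over baseline after thallium stimulus; more negative B-score means stronger Kir2.1 block with less thallium influx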
KCNK9 block: blocks the human KCNK9 two-pore domain potassium channel. Q9NPC2. B-score at 10 µM. HEK293 KCNK9, FluxOR thallium flux fluorescence; stronger effect = lower value. 1.2% of 310,000 active. AID 488922;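 active means ratio B-score over 3 SD below the library mean, with starting fluorescence within 5 SD of its mean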;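 further: negative B-score means less thallium flux so channel inhibition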
KCNQ1 act: human KCNQ1 channel potentiation or activation | P51787 | CHO-K1 KCNQ1, thallium flux FluxOR fluorescence; stronger effect = higher value | B-score at 10 µM | 0.35% of 310,000 active | AID 2648;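 active means fluorescence ratio B-score, a plate-corrected score, at least three library SD, with initial intensity B-score within 5 SD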
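Material: CHO-K1 cells stably expressing KCNQ1. Medium: assay buffer for compound exposure, DMSO matched across wells. Reagent: K+/Tl+ depolarizing stimulus. Compound dosing: single-concentration screen. Times: 37 °C overnight plating, 90-min dark dye load, 20-min compound pretreatment. Technique: FluxOR Tl+ flux fluorescence.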
hERG rescue: hERG (human) protection from proarrhythmic block | Q12809 | CHO-hERG, FluxOR thallium flux, dofetilide IC70 present | activation (rescue from dofetilide block), less the hit threshold, % at 10 µM | 0.51% of 310,000 active | AID 1511;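 active means activation above the mean of controls blocked by dofetilide plus 5 SD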;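 further: thallium influx through hERG after potassium depolarization seen as dye fluorescence rise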
KCNQ1 block: human KCNQ1 channel inhibition | CHO-K1 KCNQ1, FluxOR thallium flux fluorescence; stronger effect = higher value | B-score at 10 µM | 1.3% of 310,000 active | AID 2642;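 active means compounds whose thallium flux B-score, printed positive for inhibition, exceeds three library SD while starting fluorescence stays within three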;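 further: channel opened by potassium depolarization with thallium stimulus after 20 min compound exposure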
KCNK9 inh conf: human KCNK9 inhibitor confirmation; shares compounds with KCNK9 block; HEK293 KCNK9 cells, FluxOR thallium flux fluorescence; inhibition, % at 10 µM; 43% of 4,900 active; AID 492992;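 active means thallium signal inhibited by more than 5 SD of the compound-free buffer control wells, on both duplicate plates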
Kir2-1 spec: tests whether KCNK9 modulators also affect mouse Kir2.1 | 4% of 4,900 active | Kir2.1 cells, FluxOR thallium flux fluorescence | AID 492993 | shares compounds with KCNK9 block | inhibition, % at 10 µM;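 active means thallium signal drop more than 5 SD beyond the mean of the no-compound control wells, seen in both duplicate plates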;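 further: signal is fluorescence rise after thallium addition divided by baseline fluorescence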
HEK293 Tl ctr: second check of KCNK9 modulator effects in non-induced HEK293 cells. 40% of 4,900 active. FluxOR thallium flux. inhibition, % at 10 µM. shares compounds with KCNK9 block;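 active means thallium signal drop beyond 5 SD of the untreated control mean, on both duplicate plates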
Of the large screens only hits and unclear results are named; the others gave an inactive call (follow-up assays come after a bar, where shown). Sampled rows, rich in hits. Any-hit rate of the full collection: about 3.8%.

CC(Sc1ccc(Cl)cc1)C(=O)Nc1ccccc1-c1ccccc1 (centres undefined)	none
O=C(NC1CC2CCCC(C1)N2C(=O)Nc1ccc(Cl)c(C(F)(F)F)c1)C1CC1 (centres undefined)	none
O=C(CN1CCOCC1)NCc1cc([N+](=O)[O-])ccc1O	none
CCOC(=O)C1CCN(c2nc(-c3ccc(Br)cc3)nc3ccccc23)CC1	KCNK9 block -8.8 | KCNK9 inh conf inactive | Kir2-1 spec inactive | HEK293 Tl ctr 22%
Cc1ccc(S(=O)(=O)Nc2ccc(F)cc2)cc1C(=O)N1CCOCC1	none (no result: Kir21 inh, KCNK9 block, KCNQ1 act, hERG rescue, KCNQ1 block)
COc1cccc(-c2nnc(SCC(=O)Nc3ccc4c(c3)OCCO4)n2Cc2ccco2)c1	KCNK9 block -16 | KCNK9 inh conf 64% | Kir2-1 spec inactive | HEK293 Tl ctr 37%
COc1ccccc1/C=C/C=N\N1CCN(Cc2ccccc2Cl)CC1	none | KCNK9 inh conf inactive | Kir2-1 spec inactive | HEK293 Tl ctr inactive
CCCn1c(SCC(=O)Nc2nonc2C)nnc1-c1ccoc1C	none
CCOc1ccc(NC(=O)C2CCN(S(=O)(=O)c3ccc4c(c3)NC(=O)C(C)S4)CC2)cc1 (centres undefined)	none
Cc1ccc(C(=O)NCCNc2ccc([N+](=O)[O-])cc2C(F)(F)F)cc1	none
Cc1ccc(S(=O)(=O)NC(C)(C)CN2CCc3ccccc3C2)cc1	none
O=C(CCCSc1ccc(Cl)cc1)Nc1ccccc1O	KCNQ1 block 9 | KCNK9 inh conf inactive | Kir2-1 spec inactive | HEK293 Tl ctr inactive
CCOc1ccc(-c2c(=O)n(OCc3nc4ccccc4[nH]3)c3ccccc3[n+]2[O-])cc1	none
COc1ccc(C(=O)OC2CCN(c3ncc(C(F)(F)F)cc3Cl)CC2)cc1	none | KCNK9 inh conf inactive | Kir2-1 spec inactive | HEK293 Tl ctr inactive
Cc1ccc(CN2CCN(/N=C/C(Br)=C\c3ccccc3)CC2)cc1	KCNQ1 act 16 | KCNK9 inh conf inactive | Kir2-1 spec inactive | HEK293 Tl ctr inactive
CC1(C)C(C=C(Cl)Cl)C1C(=O)N/N=C/c1ccccc1F (centres undefined)	KCNK9 block -9.5 | KCNK9 inh conf inactive | Kir2-1 spec inactive | HEK293 Tl ctr 27%
NC(=O)c1nsc(C(=O)N(c2ccc(F)cc2)C(C(=O)NCC2CCCO2)c2ccc3ncccc3c2)c1N (centres undefined)	none
COc1cc(C(C(=O)NC2CCCCC2)N(CCN2CCOCC2)C(=O)C2COc3ccccc3O2)cc(OC)c1OC (centres undefined)	none
CCOc1cccc(-c2c(C(=O)N/N=C/c3ccncc3)nnn2-c2nonc2N)c1	none
COc1ccc(N2CCN(C(=O)c3ccc(F)cc3)CC2)c([N+](=O)[O-])c1	none
C=CCNc1nc(-c2c(C)nc3sccn23)cs1	none
CC(/C=N/NC(=O)CSc1ccccn1)=C\c1ccc(C(C)C)cc1	KCNK9 block -13 | KCNK9 inh conf 59% | Kir2-1 spec inactive | HEK293 Tl ctr 37%
COc1ccc(-c2csc3nc[nH]c(=O)c23)cc1OC	none
Cc1ccc(NC2CCCN(C(=O)c3cn(C)c4ccccc34)C2)cc1C (centres undefined)	none | KCNK9 inh conf inactive | Kir2-1 spec inactive | HEK293 Tl ctr inactive
CC/C(=N\NC(=S)Nc1cc(C)ccc1C)c1ccc(OC(F)F)cc1	none
Cc1noc2ncnc(Sc3ccc(Br)cc3)c12	none
N#C/C(=C/c1ccc(OCc2ccc(C(=O)O)cc2)c(Br)c1)c1cccc(F)c1	none | KCNK9 inh conf inactive | Kir2-1 spec inactive | HEK293 Tl ctr inactive
CC(Sc1nnc(-c2ccccc2F)n1C1CC1)C(=O)NC(N)=O (centres undefined)	none
O=C(CCN1CCC(c2ccccc2)C1)c1ccccc1 (centres undefined)	none
O=C(c1cccc(NC2=NC3CS(=O)(=O)CC3S2)c1)N1CCN(c2cccc(Cl)c2)CC1 (centres undefined)	none
Cc1ccc2c(Cl)c(C)c(N3CCCCC3)nc2n1	none | KCNK9 inh conf inactive | Kir2-1 spec inactive | HEK293 Tl ctr inactive
O=C(CCCc1ccccc1)NCCCc1ccccc1	none | KCNK9 inh conf inactive | Kir2-1 spec inactive | HEK293 Tl ctr inactive
CSc1ccccc1NC(=O)c1ccc(CN2CCOCC2)cc1	KCNK9 block -10.6 | KCNK9 inh conf inactive | Kir2-1 spec inactive | HEK293 Tl ctr inactive
O=C(c1ccc(F)cc1)N1CCN(c2cc(N3CCCCC3)c(F)cc2[N+](=O)[O-])CC1	none | KCNK9 inh conf inactive | Kir2-1 spec inactive | HEK293 Tl ctr inactive
Cc1ccccc1-c1nnn(CC(=O)N(C)CC(=O)Nc2ccccc2C(F)(F)F)n1	none
Cc1oc(-c2cccs2)nc1CN1CCC(c2ccccc2)CC1	none | KCNK9 inh conf inactive | Kir2-1 spec inactive | HEK293 Tl ctr inactive
CC(C)Cn1c2c(c(O)c(C(=O)Nc3ccc(F)cc3)c1=O)CCCC2	none
COc1ccc(OC)c(-c2csc(N(Cc3ccco3)C(=O)c3cccs3)n2)c1	KCNK9 block -12, KCNQ1 block 7 | KCNK9 inh conf 49% | Kir2-1 spec inactive | HEK293 Tl ctr 43%
CC(C)Cn1c2c(c(O)c(C(=O)Nc3ncccc3O)c1=O)CCCC2	KCNK9 block -9.71 | KCNK9 inh conf 55.0% | Kir2-1 spec inactive | HEK293 Tl ctr 40.0%
CC(C)N(Cc1nccn1C)C(=O)CC1C(=O)NCCN1Cc1ccc(F)c(F)c1 (centres undefined)	none
Sc1oc(-c2ccccc2)cc1C=Nc1ccccc1	none
CCC(=O)N(CCC(Cc1ccccc1)c1ccc2c(c1)OCO2)Cc1ccccc1F (centres undefined)	KCNK9 block -13, KCNQ1 block 9 | KCNK9 inh conf 65% | Kir2-1 spec inactive | HEK293 Tl ctr 32%
O=C(c1cccc(C(F)(F)F)c1)C1CCCN(Cc2ccc(OCCO)cc2)C1 (centres undefined)	none
COc1ccc(C(=O)Nc2oc(-c3ccccc3)c(-c3ccccc3)c2C#N)cc1OC	KCNK9 block -9.2 | KCNK9 inh conf 49% | Kir2-1 spec inactive | HEK293 Tl ctr 38%
O=C(Cc1ccccc1)NC1CCN(Cc2ccccc2)CC1	none
